Measurements gathered from unrelated publications.
Target: Calcium/calmodulin-dependent protein kinase type II subunit gamma (CAMK2G, Homo sapiens, UniProt Q13555)

Structure (SMILES)	read-out	action	method	concentration	endpoint	value
COc1cc(Cl)c(C(=O)N[C@@H](CN[C@H]2CC[C@@H](N)CC2)Cc2ccc(C#N)cc2)cc1-c1ccc(CN[C@H](C)c2ccc(C)cc2)o1	enzyme activity	inhibitor	–	1 µM	remaining activity	87%
CNCc1ccccc1-c1csc([C@H](C)Nc2nc(C)nc3cc(OC)c(OC)cc23)c1	cell-free assay	–	competition with immobilised ligand	1 µM	remaining binding	90%
Nc1ncnc2occ(-c3ccc(NC(=O)Nc4cc(C(F)(F)F)ccc4F)cc3)c12	cell-free assay	–	–	20 µM	remaining signal	71%
COc1ccc2c(O[C@@H]3C[C@H]4C(=O)N[C@]5(C(=O)O)CC5/C=C\CCCCC[C@H](NC(=O)OC5CCCC5)C(=O)N4C3)cc(-c3csc(NC(=O)C(C)C)n3)nc2c1C (some centres unmarked)	cell-free assay	–	competition with immobilised ligand	1 µM	remaining binding	100%
CNC(=O)c1cc(Oc2ccc(NC(=O)Nc3ccc(Cl)c(C(F)(F)F)c3)cc2)ccn1	cell-free assay	–	–	10 µM	inhibition	78%
O=c1nc(-c2ccccn2)sc2ccccc12	binding	–	competition with immobilised ligand	1 µM	remaining binding	96%
CS(=O)(=O)CCNCc1ccc(-c2ccc3ncnc(Nc4ccc(OCc5cccc(F)c5)c(Cl)c4)c3c2)o1	cell-free assay	–	–	0.5 µM	remaining signal	111%
O=C(Nc1nccs1)C(c1cc(F)ccc1O)N1Cc2ccccc2C1=O (centres unmarked)	enzyme activity	inhibitor	–	1 µM	inhibition	9%
Cc1sc(C(=O)NC2COC2)cc1-n1cc(NC(=O)Nc2c(F)cccc2Cl)cn1	enzyme activity	inhibitor	–	10 µM	remaining activity	102%
CCCOc1ccc(OC)c(F)c1C(=O)c1ccc(C(=O)N[C@@H]2CNC[C@H]2NC(=O)c2ccc3[nH]ncc3c2)cc1	enzyme activity	inhibitor	–	10 µM	remaining activity	79%
COc1ccc2cc(OCC3(C(=O)O)CN(C(=O)c4ccc(F)cc4)C3)ccc2c1	cell-free assay	–	competition with immobilised ligand	1 µM	remaining binding	100%
O=C(Nc1cnn(-c2csc(C(=O)NC3COC3)c2)c1)Nc1c(F)cccc1Cl	enzyme activity	inhibitor	–	5 µM	remaining activity	90.1%
CCN(CC)c1ccc(C2=NNC(=O)CC2C)cc1[N+](=O)[O-] (centres unmarked)	enzyme activity	inhibitor	–	10 µM	remaining activity	119%
CC(C)c1ccc(NC(=O)c2cccs2)c(-c2nc3ccccc3[nH]c2=O)c1	enzyme activity	inhibitor	–	1 µM	activity vs control	100%
N#CCCc1ccc2c(c1)-c1[nH]c3ccc([N+](=O)[O-])cc3c1CC(=O)N2	cell-free assay	–	–	0.5 µM	remaining signal	66%
CC(C)(C)c1nc2c(s1)c1nc(N)ncc1c1ccc(NS(=O)(=O)c3c(F)cccc3F)c(F)c12	enzyme activity	inhibitor	radiometric	1 µM	remaining activity	118%
C[C@@H]1CN(c2cc(-c3nn(C)c4ccc(OC5(C)CC5)cc34)ncn2)C[C@H](C)O1	cell-free assay	–	competition with immobilised ligand	1 µM	remaining binding	90%
O=C1NC(=O)c2cc(Nc3ccc(F)cc3)c(Nc3ccc(F)cc3)cc21	cell-free assay	–	–	0.5 µM	remaining signal	101%
CN(C)c1ncnc(-c2ccc3nc(Nc4cc(CN5CCN(C(=O)CC(F)(F)F)CC5)ccn4)[nH]c3c2)c1Cl	cell-free assay	–	competition with immobilised ligand	1 µM	remaining binding	100%
CCCS(=O)(=O)Nc1ccc(F)c(C(=O)c2c[nH]c3ncc(-c4ccc(Cl)cc4)cc23)c1F	enzyme activity	inhibitor	–	1 µM	inhibition	< 10%
